Assay results published in ChEMBL document CHEMBL4118097, “Selective Inhibitors of Dual Leucine Zipper Kinase (DLK, MAP3K12) with Activity in a Model of Alzheimer's Disease” (J Med Chem, 2017).

Key:
[1] = target: Mitogen-activated protein kinase kinase kinase 13 (Homo sapiens, UniProt O43283); assay: Binding affinity to full length wild type human LZK (M1 to W966 residues) expressed in mammalian cells by KINOMEscan assay; type: cell-based
[2] = target: Mitogen-activated protein kinase kinase kinase 12 (Mus musculus) (UniProt Q60700); assay: Inhibition of DLK in CD-1 mouse DRG neuron assessed as axonal protection pre-incubated for 2 hrs before NGF deprivation for 16 to 20 hrs by Campenot chamber based fluorescence assay
Chain of Mitogen-activated protein kinase kinase kinase 12 (Mus musculus) (Q60700 whole entry): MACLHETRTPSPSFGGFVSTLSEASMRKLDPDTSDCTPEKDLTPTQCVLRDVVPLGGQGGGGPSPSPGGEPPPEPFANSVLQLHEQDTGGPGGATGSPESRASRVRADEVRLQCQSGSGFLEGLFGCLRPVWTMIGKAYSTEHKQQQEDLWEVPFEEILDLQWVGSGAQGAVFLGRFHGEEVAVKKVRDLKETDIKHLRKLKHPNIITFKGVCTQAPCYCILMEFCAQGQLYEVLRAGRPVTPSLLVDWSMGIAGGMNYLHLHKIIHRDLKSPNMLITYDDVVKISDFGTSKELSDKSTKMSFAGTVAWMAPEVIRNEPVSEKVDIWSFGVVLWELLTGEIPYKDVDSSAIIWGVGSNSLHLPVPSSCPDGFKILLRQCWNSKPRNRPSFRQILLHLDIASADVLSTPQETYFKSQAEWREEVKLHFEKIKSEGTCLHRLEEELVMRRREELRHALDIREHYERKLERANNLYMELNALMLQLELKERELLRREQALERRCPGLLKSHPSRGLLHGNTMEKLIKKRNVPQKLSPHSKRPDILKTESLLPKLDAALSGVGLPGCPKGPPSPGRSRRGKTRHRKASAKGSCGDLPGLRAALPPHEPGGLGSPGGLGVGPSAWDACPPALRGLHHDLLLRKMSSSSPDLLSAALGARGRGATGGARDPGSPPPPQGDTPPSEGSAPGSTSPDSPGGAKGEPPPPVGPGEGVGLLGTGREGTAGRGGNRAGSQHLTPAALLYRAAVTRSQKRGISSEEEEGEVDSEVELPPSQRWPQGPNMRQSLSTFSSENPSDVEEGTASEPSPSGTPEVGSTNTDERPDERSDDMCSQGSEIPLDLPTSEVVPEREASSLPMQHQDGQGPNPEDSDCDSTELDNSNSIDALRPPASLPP
In short: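 High-content imaging assay of axon degeneration, with automated quantification of axons. Protection is expressed relative to a positive control in which degeneration was not induced. EC50 was taken from dose-response curves, each point being the average of three independent assays ± SD.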

[3] = target: Epithelial discoidin domain-containing receptor 1 (Homo sapiens) (UniProt Q08345); assay: Inhibition of recombinant GST-tagged human DDR1 (440 to 876 residues) expressed in baculovirus expression system at 1 uM by FRET assay relative to control
In short: (§1)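 Single-point screen at 1 μM compound in a 220-kinase panel run by Life Technologies (SelectScreen). Z′-LYTE format: phosphorylation of a labeled peptide substrate read by FRET. Values are reported as percent inhibition.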

[4] = target: Mitogen-activated protein kinase kinase kinase 8 (Homo sapiens) (UniProt P41279); assay: Inhibition of recombinant GST-tagged human Cot catalytic domain (30 to 397 residues) expressed in baculovirus expression system at 1 uM by FRET assay relative to control
Chain of Mitogen-activated protein kinase kinase kinase 8 (Homo sapiens) (P41279 whole entry, the tested form may be a part): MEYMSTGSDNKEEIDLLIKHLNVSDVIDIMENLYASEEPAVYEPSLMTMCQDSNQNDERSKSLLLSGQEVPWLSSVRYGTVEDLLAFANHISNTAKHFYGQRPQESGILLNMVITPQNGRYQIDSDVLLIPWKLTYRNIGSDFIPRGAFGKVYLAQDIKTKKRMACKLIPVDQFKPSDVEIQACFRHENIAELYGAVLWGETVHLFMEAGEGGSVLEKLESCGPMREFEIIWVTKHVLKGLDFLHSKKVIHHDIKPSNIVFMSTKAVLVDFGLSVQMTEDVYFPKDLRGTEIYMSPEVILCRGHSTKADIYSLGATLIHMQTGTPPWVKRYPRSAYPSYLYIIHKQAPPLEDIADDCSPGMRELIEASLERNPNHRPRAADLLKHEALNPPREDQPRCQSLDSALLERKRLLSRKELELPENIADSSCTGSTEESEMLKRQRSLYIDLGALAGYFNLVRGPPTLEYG

[5] = target: Cyclin-dependent kinase 5/CDK5 activator 1 (Homo sapiens) (UniProt Q00535+Q15078); assay: Inhibition of recombinant full length His/GST-tagged human CDK5/p25 expressed in baculovirus expression system at 1 uM by FRET assay relative to control
[6] = target: CDK2/Cyclin A2 (Homo sapiens) (UniProt P24941+P20248); assay: Inhibition of recombinant full length His-tagged human CDK2/CyclinA expressed in baculovirus expression system at 1 uM by FRET assay relative to control
[7] = target: Serine/threonine-protein kinase B-raf (Homo sapiens) (UniProt P15056); assay: Inhibition of B-Raf (unknown origin) at 1 uM by FRET assay relative to control
Chain of Serine/threonine-protein kinase B-raf (Homo sapiens) (P15056 whole entry, the tested form may be a part): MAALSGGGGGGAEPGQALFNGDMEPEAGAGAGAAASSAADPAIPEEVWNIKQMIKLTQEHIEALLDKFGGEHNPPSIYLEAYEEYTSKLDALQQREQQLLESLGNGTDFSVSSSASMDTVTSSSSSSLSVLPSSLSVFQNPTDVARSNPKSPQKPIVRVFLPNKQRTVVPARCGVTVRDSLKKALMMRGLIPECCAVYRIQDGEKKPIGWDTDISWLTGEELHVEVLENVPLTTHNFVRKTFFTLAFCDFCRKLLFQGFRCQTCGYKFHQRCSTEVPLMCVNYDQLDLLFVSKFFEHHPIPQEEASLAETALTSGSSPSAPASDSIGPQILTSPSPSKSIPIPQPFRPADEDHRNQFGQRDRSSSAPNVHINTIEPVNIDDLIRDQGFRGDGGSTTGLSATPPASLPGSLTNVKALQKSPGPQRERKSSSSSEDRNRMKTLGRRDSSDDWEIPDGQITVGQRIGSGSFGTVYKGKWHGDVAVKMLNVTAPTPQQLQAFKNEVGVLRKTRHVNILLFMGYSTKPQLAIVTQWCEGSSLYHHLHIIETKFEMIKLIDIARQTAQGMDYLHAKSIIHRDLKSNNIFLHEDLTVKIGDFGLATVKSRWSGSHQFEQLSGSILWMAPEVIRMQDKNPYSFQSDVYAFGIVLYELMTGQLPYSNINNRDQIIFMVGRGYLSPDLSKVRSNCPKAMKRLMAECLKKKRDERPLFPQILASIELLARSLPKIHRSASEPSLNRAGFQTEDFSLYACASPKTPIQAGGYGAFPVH

[8] = target: Tyrosine-protein kinase ITK/TSK (Homo sapiens) (UniProt Q08881); assay: Inhibition of recombinant full length GST-tagged human ITK cytoplasmic domain (473 to end residues) expressed in baculovirus expression system at 1 uM by FRET relative to control
In short: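 Single-concentration screen at 1 μM in Life Technologies SelectScreen, across a 220-kinase panel. Z′-LYTE format measures phosphorylation of a labeled peptide by FRET. Results are reported as percent inhibition.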

[9] = target: Vascular endothelial growth factor receptor 3 (Homo sapiens) (UniProt P35916); assay: Inhibition of recombinant GST-tagged human FLT4 cytoplasmic domain expressed in baculovirus expression system at 1 uM by FRET assay relative to control; in short: as §1
[10] = target: Ephrin type-A receptor 3 (Homo sapiens) (UniProt P29320); assay: Inhibition of recombinant His-tagged human EphA3 cytoplasmic domain expressed in baculovirus expression system at 1 uM by FRET assay relative to control; in short: as §1
Chain of Ephrin type-A receptor 3 (Homo sapiens) (P29320 whole entry, the tested form may be a part): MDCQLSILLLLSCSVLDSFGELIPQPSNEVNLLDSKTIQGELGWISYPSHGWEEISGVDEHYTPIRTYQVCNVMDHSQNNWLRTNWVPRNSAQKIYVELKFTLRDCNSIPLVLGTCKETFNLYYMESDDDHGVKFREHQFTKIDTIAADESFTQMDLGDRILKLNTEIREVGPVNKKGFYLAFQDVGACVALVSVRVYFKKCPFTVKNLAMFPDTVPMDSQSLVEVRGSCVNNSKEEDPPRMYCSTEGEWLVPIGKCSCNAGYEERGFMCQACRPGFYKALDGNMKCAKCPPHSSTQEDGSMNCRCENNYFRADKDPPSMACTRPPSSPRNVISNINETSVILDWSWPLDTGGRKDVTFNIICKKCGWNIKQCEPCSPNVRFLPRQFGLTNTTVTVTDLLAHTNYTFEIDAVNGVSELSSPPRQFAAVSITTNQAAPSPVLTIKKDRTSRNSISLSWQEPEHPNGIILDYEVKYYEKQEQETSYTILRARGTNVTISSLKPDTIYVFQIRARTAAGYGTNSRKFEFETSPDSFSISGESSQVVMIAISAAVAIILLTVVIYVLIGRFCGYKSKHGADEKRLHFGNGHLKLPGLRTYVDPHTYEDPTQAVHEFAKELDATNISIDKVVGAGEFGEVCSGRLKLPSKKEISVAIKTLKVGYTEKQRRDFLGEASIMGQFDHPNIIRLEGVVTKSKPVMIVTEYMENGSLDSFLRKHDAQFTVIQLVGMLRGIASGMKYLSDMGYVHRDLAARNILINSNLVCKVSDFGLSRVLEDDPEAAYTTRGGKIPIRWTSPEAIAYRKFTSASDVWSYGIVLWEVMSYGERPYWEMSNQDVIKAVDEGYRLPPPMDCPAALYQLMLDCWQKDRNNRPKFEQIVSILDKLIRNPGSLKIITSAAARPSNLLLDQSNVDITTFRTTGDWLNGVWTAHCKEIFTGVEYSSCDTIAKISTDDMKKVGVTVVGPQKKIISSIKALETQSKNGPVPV

[11] = target: PAS domain-containing serine/threonine-protein kinase (Homo sapiens) (UniProt Q96RG2); assay: Inhibition of recombinant GST-tagged human PASK catalytic domain expressed in baculovirus expression system at 1 uM by FRET assay relative to control; in short: as §1
[12] = target: Serine/threonine-protein kinase PAK 6 (Homo sapiens) (UniProt Q9NQU5); assay: Inhibition of recombinant full length His-tagged human PAK6 expressed in baculovirus expression system at 1 uM by FRET assay relative to control
Chain of Serine/threonine-protein kinase PAK 6 (Homo sapiens) (Q9NQU5 whole entry, looked up): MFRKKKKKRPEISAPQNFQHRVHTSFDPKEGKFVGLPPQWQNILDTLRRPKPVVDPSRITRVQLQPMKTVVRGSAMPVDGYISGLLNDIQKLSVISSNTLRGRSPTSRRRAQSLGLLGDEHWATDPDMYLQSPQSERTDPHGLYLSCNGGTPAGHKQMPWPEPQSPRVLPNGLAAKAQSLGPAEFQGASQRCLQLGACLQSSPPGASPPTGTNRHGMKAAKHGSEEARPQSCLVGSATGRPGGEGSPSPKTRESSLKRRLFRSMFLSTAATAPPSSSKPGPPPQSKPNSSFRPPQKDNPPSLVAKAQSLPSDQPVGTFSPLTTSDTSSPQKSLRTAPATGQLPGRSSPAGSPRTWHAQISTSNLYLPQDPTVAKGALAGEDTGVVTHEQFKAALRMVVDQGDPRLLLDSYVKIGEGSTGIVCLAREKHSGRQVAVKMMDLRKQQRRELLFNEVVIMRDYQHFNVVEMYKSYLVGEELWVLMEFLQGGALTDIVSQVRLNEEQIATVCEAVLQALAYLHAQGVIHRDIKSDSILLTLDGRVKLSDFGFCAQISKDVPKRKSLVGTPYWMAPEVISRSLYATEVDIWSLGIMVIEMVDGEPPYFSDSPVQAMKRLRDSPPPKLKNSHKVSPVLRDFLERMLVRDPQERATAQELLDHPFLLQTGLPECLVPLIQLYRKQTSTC

[13] = target: Mitogen-activated protein kinase 12 (Homo sapiens) (UniProt P53778); assay: Inhibition of recombinant full length His-tagged human p38gamma expressed in baculovirus expression system at 1 uM by FRET assay relative to control
[14] = target: Serine/threonine-protein kinase Nek6 (Homo sapiens) (UniProt Q9HC98); assay: Inhibition of recombinant GST-tagged human NEK6 catalytic domain expressed in baculovirus expression system at 1 uM by FRET assay relative to control; in short: as §1
Chain of Serine/threonine-protein kinase Nek6 (Homo sapiens) (Q9HC98 whole entry, the tested form may be a part): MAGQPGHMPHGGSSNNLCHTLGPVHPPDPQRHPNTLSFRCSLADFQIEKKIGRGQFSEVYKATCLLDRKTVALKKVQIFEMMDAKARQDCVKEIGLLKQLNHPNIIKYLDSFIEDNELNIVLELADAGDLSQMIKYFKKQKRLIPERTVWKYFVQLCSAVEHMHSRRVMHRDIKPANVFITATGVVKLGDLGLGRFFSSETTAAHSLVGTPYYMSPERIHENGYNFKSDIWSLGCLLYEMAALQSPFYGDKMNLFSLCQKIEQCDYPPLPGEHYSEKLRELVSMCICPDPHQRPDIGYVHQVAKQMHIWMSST

[15] = target: Mitogen-activated protein kinase kinase kinase 9 (Homo sapiens, UniProt P80192); assay: Inhibition of recombinant human GST-tagged MLK1 expressed in baculovirus at 1 uM by FRET assay relative to control
[16] = target: Dual specificity mitogen-activated protein kinase kinase 6 (Homo sapiens) (UniProt P52564); assay: Inhibition of recombinant human full length His-tagged MKK6 expressed in baculovirus at 1 uM by FRET assay relative to control
Chain of Dual specificity mitogen-activated protein kinase kinase 6 (Homo sapiens) (P52564 whole entry): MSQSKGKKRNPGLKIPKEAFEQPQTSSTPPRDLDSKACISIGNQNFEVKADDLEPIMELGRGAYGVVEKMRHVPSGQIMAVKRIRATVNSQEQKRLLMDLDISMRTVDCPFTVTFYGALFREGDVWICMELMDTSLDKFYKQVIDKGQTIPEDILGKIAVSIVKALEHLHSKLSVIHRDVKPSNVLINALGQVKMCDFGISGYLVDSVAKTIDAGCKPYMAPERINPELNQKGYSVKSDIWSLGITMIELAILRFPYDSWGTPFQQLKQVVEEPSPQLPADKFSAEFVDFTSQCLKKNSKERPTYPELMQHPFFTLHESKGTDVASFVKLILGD

[17] = target: Misshapen-like kinase 1 (Homo sapiens) (UniProt Q8N4C8); assay: Inhibition of recombinant human GST-tagged MINK1 expressed in baculovirus at 1 uM by FRET assay relative to control
[18] = target: Testis-specific serine/threonine-protein kinase 1 (Homo sapiens) (UniProt Q9BXA7); assay: Inhibition of recombinant full length His-tagged human TSSK1 expressed in baculovirus expression system at 1 uM by FRET assay relative to control
[19] = target: Serine/threonine-protein kinase 16 (Homo sapiens, UniProt O75716); assay: Inhibition of recombinant full length His-tagged human STK16 expressed in baculovirus expression system at 1 uM by FRET assay relative to control
Chain of Serine/threonine-protein kinase 16 (O75716 whole entry, the tested form may be a part): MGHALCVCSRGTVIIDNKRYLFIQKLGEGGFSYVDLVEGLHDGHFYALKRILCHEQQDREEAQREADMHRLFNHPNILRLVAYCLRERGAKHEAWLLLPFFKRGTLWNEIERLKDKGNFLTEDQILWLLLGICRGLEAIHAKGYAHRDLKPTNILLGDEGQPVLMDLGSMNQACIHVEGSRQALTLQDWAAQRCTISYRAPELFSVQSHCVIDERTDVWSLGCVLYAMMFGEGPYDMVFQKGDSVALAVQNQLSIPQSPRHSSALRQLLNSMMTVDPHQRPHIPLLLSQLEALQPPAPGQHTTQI

[20] = target: Tyrosine-protein kinase Srms (Homo sapiens) (UniProt Q9H3Y6); assay: Inhibition of recombinant full length GST-tagged human Srm cytoplasmic domain expressed in baculovirus expression system at 1 uM by FRET assay relative to control
In short: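 Part of a 220-kinase panel run at a single concentration of 1 μM. Z′-LYTE format: phosphorylation of a labelled peptide read by FRET. Values reported as percent inhibition.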

[21] = target: Serine/threonine-protein kinase PLK2 (Homo sapiens) (UniProt Q9NYY3); assay: Inhibition of full length recombinant GST-tagged human PLK2 expressed in baculovirus expression system at 1 uM by FRET assay relative to control
[22] = target: Protein kinase C eta type (Homo sapiens) (UniProt P24723); assay: Inhibition of PKCeta (unknown origin) at 1 uM by FRET assay relative to control
[23] = target: Beta-1 adrenergic receptor (Homo sapiens) (UniProt P08588); assay: Binding affinity to recombinant human beta1 adrenergic receptor at 10 uM relative to control
In short: (§2)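 Broad radioligand-binding and enzyme screening panel covering 42 targets (biogenic amine and neuropeptide receptors, ion channels, neurotransmitter transporters, acetylcholinesterase). Single test concentration of 10 μM. Results expressed as binding relative to control, with a hit defined as >50% of control.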

[24] = target: Muscarinic acetylcholine receptor M1 (Homo sapiens) (UniProt P11229); assay: Binding affinity to recombinant human M1 acetylcholine receptor at 10 uM relative to control; in short: as §2
[25] = target: Nicotinic acetylcholine receptor alpha-1/beta-1/delta/epsilon (Homo sapiens) (UniProt P02708+P11230+Q07001+Q04844); assay: Binding affinity to (alpha1)2beta1deltaepsilon nAChR (unknown origin) receptor at 10 uM relative to control; type: protein-complex assay; in short: as §2

SMILES: CC(C)n1nc(-c2cnc(N)c(OC(F)(F)F)c2)cc1[C@H]1[C@@H]2CN(C3COC3)C[C@@H]21
- Kd [1]: 460 nM
- Activity [2]: Dose-dependent effect
- inhibition [3]: 5.2%
- inhibition [4]: 14.3%
- inhibition [5]: -0.8%
- inhibition [6]: 5.7%
- inhibition [7]: 3.7%
- inhibition [8]: 10.9%
- inhibition [9]: 22.1%
- inhibition [10]: 10.2%
- inhibition [11]: -0.6%
- inhibition [12]: 4.8%
- inhibition [13]: 7.8%
- inhibition [14]: 5.1%
- inhibition [15]: -7.2%
- inhibition [16]: 10.6%
- inhibition [17]: 33.3%
- inhibition [18]: 9.4%
- inhibition [19]: 50.3%
- inhibition [20]: -2.5%
- inhibition [21]: 17.3%
- inhibition [22]: 1.7%
- Activity [23]: > 50%
- Activity [24]: > 50%
- Activity [25]: > 50%

SMILES: Nc1ncc(-c2cc([C@H]3[C@@H]4CN(C5COC5)C[C@@H]43)n(CC3CC3)n2)cc1C(F)(F)F
- Kd [1]: 120 nM
- Activity [2]: Dose-dependent effect
- inhibition [3]: -1.5%
- inhibition [4]: 3.4%
- inhibition [5]: 9.6%
- inhibition [6]: 4.3%
- inhibition [7]: 1.8%
- inhibition [8]: 0.8%
- inhibition [9]: 44.6%
- inhibition [10]: 22.9%
- inhibition [11]: 4.5%
- inhibition [12]: 5.1%
- inhibition [13]: 7.8%
- inhibition [14]: 0.3%
- inhibition [15]: 28.5%
- inhibition [16]: -0.9%
- inhibition [17]: 12%
- inhibition [18]: 11.5%
- inhibition [19]: 33.2%
- inhibition [20]: 4%
- inhibition [21]: 2.7%
- inhibition [22]: -3.9%
- Activity [23]: > 50%
- Activity [24]: > 50%
- Activity [25]: > 50%
